From publication PMC7657097 (Medical Mycology, 2020)
In brackets after ≈: the same amount, converted by molar mass. Where two headings read alike, the source gives them in different places.

Key:
[1] = test system: primary human nasal epithelial cells; assay: Cytotoxicity test; assay type: cell-based; settings: 5 μM peptide, 3 hours at 37°C, WST-1
Method in brief: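 Primary human nasal epithelial cells were grown to confluency in bronchial epithelial cell medium. Cells were exposed to peptide, then washed three times with PBS. Viability was measured colorimetrically with WST-1 (10% v/v in cell medium). Controls were no peptide (100% viability) and 70% ethanol (total loss of viability). Runs were in triplicate, and treated wells were compared with no-peptide wells by two-tailed paired Student t test.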

A. fumigatus [2] = settings: EUCAST, ref [27], cited from earlier work
A. fumigatus [3] = assay: Metabolic assay; assay type: cell-based, Aspergillus fumigatus; settings: for inhibition of metabolic activity: A. fumigatus strains Af293, CEA10 and DTO342-B2, 1 μM peptide, initial experiments, results not shown
Method in brief: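 A. fumigatus grown 4 days on PDA at 37°C; conidia scraped into saline with 0.002% Tween 20 and counted by haemocytometer. Each well held 5 × 10³ conidia, glucose (final 2%), resazurin and water-diluted peptide. Controls lacked peptide or cells; edge wells held water. Absorbance at 570 nm, corrected for the no-cell control, read repeatedly. Initial strain set tested in duplicate.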

Row | Compound | MIC (A. fumigatus [2]; A. fumigatus DTO 326-I1) | MIC (A. fumigatus [2]; A. fumigatus DTO 327-A8) | inhibition of metabolic activity (A. fumigatus [3]) | other results
1 | CCO [EtOH, ethanol] | – | – | – | cell viability, Average (%) ([1]; no peptide = 100% viability, in triplo): 17.5%; cytotoxic effect vs no peptide ([1]; two-tailed paired Student t test): increased cytotoxic activity
2 | CCC(C)n1ncn(-c2ccc(N3CCN(c4ccc(OCC5COC(Cn6cncn6)(c6ccc(Cl)cc6Cl)O5)cc4)CC3)cc2)c1=O (stereo not drawn) [ITC, itraconazole] | Human patient from hematology; Resistant to ITC (>16), POS (1), Intermediate for VRC (2) mg/l | Human ICU patient; Resistant to ITC (>16), POS (0.25), VRC (>16) mg/l | – | –
3 | C[C@@H](c1ncncc1F)[C@](O)(Cn1cncn1)c1ccc(F)cc1F [VRC, voriconazole] | 2 mg/L (≈ 5.73 µM) | Human ICU patient; Resistant to ITC (>16), POS (0.25), VRC (>16) mg/l | – | –
4 | APKAMRRWVQRWIRRWRPKVLQKNNYL-NH2 [CR183] | – | – | inhibited the metabolic activity strongly | –
5 | LLGDFFRKSKEKIGKEFKRIVQRIKDFLRNLVPRTES-NH2 [LL-37] | – | – | – | concentration at which metabolic activity is inhibited (A. fumigatus [3]; azole-resistant A. fumigatus strains DTO 327-A8 and 326-I1, tested at 1 and 5 μM, 0.125×MM, 105 μM resazurin, 37°C, 27 h, two experiments): did not inhibit metabolic activity
6 | RRWVQRWIRRWRKVAAARRWVQRWIRRWRPKV-NH2 [CR173] | – | – | inhibited the metabolic activity strongly | –
